In article PMC3139708 (Nature chemical biology, 2011):
“Also recorded” adds a separate entry of the source. Where a SMILES comes first, the peptide text is derived from it. [ ]: non-standard residue; d: D form. βAla = NCCC(=O)O

How the values were obtained:
FKBP(F36V) = FKBP(F36V) (Homo sapiens, UniProt P62942, F37V); assay: Fluorescence polarization competition binding against Fl-SLF; conditions: polarization signal; Fl-SLF 1 nM, FKBP(F36V) 100 nM
Procedure, shortened: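 Purified FKBP(F36V) and fluorescent Shield-1 analog Fl-SLF were held at fixed concentrations and incubated with a titration of synthetic test peptide. Tracer displacement was read as the decrease in fluorescence polarization.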

YFP-LID [1] = assay: Shield-dependent degradation of YFP-LID in NIH3T3 cells, flow cytometry; assay type: cell-based
Procedure, shortened: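 NIH3T3 cells were stably retrovirally transduced with YFP-FKBP(F36V) plus the 19-residue C-terminal peptide, with IRES-HcRed as infection marker. They were plated at 1 × 10⁵ per well and given vehicle or Shield-1 (1 pM–1 μM, or 1 μM for 24 h), then trypsinised. YFP was read by flow cytometry (typically 10,000 events) against untransduced-cell autofluorescence. Error bars are s.d. from at least two experiments.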

FKBP = conditions: relative to Shield-1; ref [19]; cited from earlier work
YFP-LID [2] = assay: Time course of YFP-LID degradation and recovery in NIH3T3 cells, flow cytometry; assay type: cell-based; conditions: NIH3T3, absence of cycloheximide
Procedure, shortened: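 Stably transduced NIH3T3 cells expressing YFP-LID were plated at 1 × 10⁵ cells/well. For degradation, Shield-1 was added and cells were sampled at various times. For recovery, Shield-1 was removed by changing to fresh growth medium containing 5 μM recombinant FKBP(F36V) at set times before analysis. YFP was read by flow cytometry, and the maximum fluorescence was set to 100%.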

[3] = system: YFP-LID fusion proteins in HeLa cells; assay: YFP-LID degradation in transiently transfected HeLa cells; assay type: cell-based; conditions: 24 hours Shield-1
[4] = system: YFP-LID fusion proteins in U2OS cells; assay: YFP-LID degradation in transiently transfected U2OS cells; assay type: cell-based; conditions: 24 hours Shield-1
YFP = assay: Stability of YFP fused directly to the 19-residue peptide or its truncations; assay type: cell-based; conditions: 1 μM Shield-1, 24 h, flow cytometry
Procedure, shortened: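 The 19-residue peptide was fused directly to YFP, without FKBP, and stably transduced into NIH3T3 cells by retrovirus. Cells were plated at 1 × 10⁵ per well, treated with vehicle or 1 μM Shield-1 for 24 h, trypsinised and analysed by flow cytometry (typically 10,000 events). Error bars are s.d. from at least two experiments.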

[5] = system: transcription factors fused to LID (Oct4, Klf4, Sox2, Myc, Lin28, Nanog); assay type: cell-based, human; Nanog mouse; conditions: 2 μM Shield-1, 24 h, NIH3T3, immunoblot
Procedure, shortened: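 LID was fused to the C-terminus of each of six transcription factors. Each was retrovirally transduced into NIH3T3 cells separately (4 μg/mL polybrene, 4 h, 37 °C; 24–36 h integration) in DMEM with 10% donor bovine serum. Cells got vehicle or 2 μM Shield-1 for 24 h. Lysates were immunoblotted with anti-Oct4, anti-Klf4, anti-HA (Sox2, Myc, Lin28) or anti-Flag (Nanog). α-Tubulin was the loading control; untransduced cells were the reference.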

Oct4-LID = assay: Reprogramming of MEFs; assay type: cell-based, murine embryonic fibroblasts; conditions: 2 μM Shield-1 from day 3 post-infection
Procedure, shortened: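 Fibroblasts came from transgenic mice carrying GFP driven by the Oct4 promoter. They were retrovirally transduced with Sox2, Myc, Klf4 and Oct4-LID, with untagged Oct4 as comparison. Vehicle or 2 μM Shield-1 was added on day 3 post-infection, and alkaline phosphatase staining was done on day 14. GFP-positive cells were moved to fresh feeder layer on day 19 and stained with APC anti-SSEA-1 on day 24.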

actin-GFP-LID = assay: Depletion of β-actin-AcGFP-LID in NIH3T3 cells, fluorescence microscopy; assay type: cell-based, human; conditions: 2 μM Shield-1, 24 hours
Procedure, shortened: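 NIH3T3 fibroblasts were retrovirally co-transduced (4 μg/mL polybrene, 4 h, 37 °C; then 24–36 h in growth medium) with human β-actin fused to Aequorea coerulescens GFP plus LID, and with β-actin-mCherry to mark microfilaments. Cells were cultured ± Shield-1, and green and red actin filaments were imaged by epifluorescence microscopy with a 40x objective.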

YFP-LID [6] = assay: Simultaneous use of LID and DD systems in NIH3T3 cells: YFP-LID; assay type: cell-based; conditions: various concentrations of Shield-1, 24 h, flow cytometry and microscopy
Procedure, shortened: (§1)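 NIH3T3 cells stably co-transduced with YFP-LID and DD-mCherry were plated at 1 × 10⁵ cells/well. They were exposed to a range of Shield-1 concentrations for 24 h, then detached with trypsin-EDTA. YFP and mCherry were read in their respective channels by flow cytometry (typically 10,000 events) and by epifluorescence microscopy.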

DD-mCherry = assay: Simultaneous use of LID and DD systems in NIH3T3 cells: DD-mCherry; assay type: cell-based; conditions: various concentrations of Shield-1, 24 h, flow cytometry and microscopy
Procedure, shortened: as §1

[7] = system: YFP-FKBP(F36V)-degron-LPLPLP fusions (CL1, CyclinB, encephalomyocarditis virus degron); assay type: cell-based; conditions: NIH3T3, flow cytometry
FKBP domain = conditions: ref [18],[26]; cited from earlier work

FKBP(F36V), sequence (P62942 whole entry F37V): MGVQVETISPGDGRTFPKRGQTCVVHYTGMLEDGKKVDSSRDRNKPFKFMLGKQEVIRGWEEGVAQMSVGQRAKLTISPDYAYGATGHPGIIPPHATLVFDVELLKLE

CC(C)C[C@H](NC(=O)[C@H](CC(C)C)NC(=O)[C@@H](NC(=O)[C@@H](NC(=O)CNC(=O)[C@H](CCC(=O)O)NC(=O)[C@H](C)NC(=O)[C@@H](NC(=O)[C@H](CCC(=O)O)NC(=O)[C@H](CCC(=O)O)NC(=O)[C@@H](NC(=O)CNC(=O)[C@H](CCCNC(=N)N)NC(=O)[C@@H](NC(=O)CCN)[C@@H](C)O)C(C)C)C(C)C)C(C)C)C(C)C)C(=O)N[C@@H](CCCNC(=N)N)C(=O)N[C@@H](CCCNC(=N)N)C(=O)N[C@@H](CCCNC(=N)N)C(=O)NCC(=O)N[C@@H](CC(N)=O)C(=O)O [19-residue peptide] (H-[βAla]TRGVEEVAEGVVLLRRRGN-OH; N-terminus and C-terminus assumed)
displacement of tracer Fl-SLF from FKBP (FKBP(F36V)): dose-dependent decrease in polarization signal

CCC(CC)NC(=O)N1CCCC[C@H]1C(=O)O[C@H](CCc1ccc(OC)c(OC)c1)c1cccc(OCCN2CCOCC2)c1 [Shield-2]
destabilization of the LID domain (YFP-LID [1]; NIH3T3 cells, compared with Shield-1): can also destabilize the LID domain although with slightly reduced potency
binding potency for FKBP (FKBP): less potent binding ligand for FKBP

CC[C@H](C(=O)N1CCCC[C@H]1C(=O)O[C@H](CCc1ccc(OC)c(OC)c1)c1cccc(OCCN2CCOCC2)c1)c1cc(OC)c(OC)c(OC)c1 [Shield-1]
YFP fluorescence levels in Shield-treated cells above the background autofluorescence (YFP-LID [1]; relative to untransduced NIH3T3 cells, flow cytometry): 10-20%
time for YFP levels to be reduced 50% upon addition of Shield-1 (YFP-LID [2]): 45 min
degradation of YFP-LID fusion proteins [3]: could be degraded in transient transfected HeLa and U2OS cells
degradation of YFP-LID fusion proteins [4]: could be degraded in transient transfected HeLa and U2OS cells
effect of Shield-1 on the stability of YFP-19mer (YFP): this instability is not affected by Shield-1; also recorded: no effect on the stability of this fusion
degradation of LID-fused transcription factors [5]: all degraded in a Shield-1 dependent manner
reprogramming to iPS cells of cells expressing Oct4-LID in the presence of Shield-1 (Oct4-LID): unable to undergo reprogramming to iPS cells
GFP fluorescence of β-actin-GFP-LID after Shield-1 (actin-GFP-LID): GFP fluorescence was absent
YFP-LID level (YFP-LID [6]): dose-dependent depletion of YFP-LID
mCherry (DD-mCherry) level (DD-mCherry): simultaneous stabilization of mCherry
stability of YFP-FKBP-degron-LPLPLP fusions with Shield-1 [7]: an increase in fluorescence was observed
affinity for the FKBP domain (FKBP domain): sub-nanomolar
